KCNK3 inh – human KCNK3 channel inhibition, primary screen; O14649; CHO-KCNK3 thallium flux, FluxOR fluorescence; hits give low values; B-score at 10 µM; 340,000 tested, 0.84% active;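 active means B-score under library mean minus 4 SD, starting fluorescence ratio at most library mean plus 5 SD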;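 further: more negative B-score means stronger inhibition of thallium flux through KCNK3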
Target sequence (O14649 whole entry, looked up): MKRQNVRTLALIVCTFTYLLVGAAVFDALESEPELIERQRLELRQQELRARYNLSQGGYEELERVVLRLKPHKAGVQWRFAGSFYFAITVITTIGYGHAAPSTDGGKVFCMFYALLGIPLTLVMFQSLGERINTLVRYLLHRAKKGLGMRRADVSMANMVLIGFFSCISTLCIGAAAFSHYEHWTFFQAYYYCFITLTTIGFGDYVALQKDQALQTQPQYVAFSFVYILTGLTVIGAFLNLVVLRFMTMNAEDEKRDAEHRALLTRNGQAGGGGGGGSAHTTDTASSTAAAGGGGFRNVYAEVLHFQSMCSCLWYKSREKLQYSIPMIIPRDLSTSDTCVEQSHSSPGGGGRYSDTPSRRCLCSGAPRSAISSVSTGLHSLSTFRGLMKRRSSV
KCNK9 inh – blocks the human KCNK9 two-pore domain potassium channel. 310,000 tested, 1.2% active. B-score at 10 µM. HEK293 KCNK9, FluxOR thallium flux fluorescence; hits give low values. Q9NPC2;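 active means ratio B-score over 3 SD below the library mean, with starting fluorescence within 5 SD of its mean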;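 further: negative B-score means less thallium flux so channel inhibition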
Target sequence (Q9NPC2 whole entry, looked up, the tested form may be a part): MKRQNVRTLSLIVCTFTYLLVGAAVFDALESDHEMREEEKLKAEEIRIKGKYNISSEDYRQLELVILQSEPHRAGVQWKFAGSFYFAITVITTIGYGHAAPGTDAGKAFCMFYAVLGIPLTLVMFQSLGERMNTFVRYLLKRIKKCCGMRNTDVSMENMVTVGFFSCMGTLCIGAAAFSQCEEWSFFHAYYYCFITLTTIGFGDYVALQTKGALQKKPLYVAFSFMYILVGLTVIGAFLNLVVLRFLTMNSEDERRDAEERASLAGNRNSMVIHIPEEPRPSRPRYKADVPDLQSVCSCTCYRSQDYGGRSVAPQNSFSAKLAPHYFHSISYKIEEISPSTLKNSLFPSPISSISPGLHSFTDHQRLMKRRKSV
hERG protect – hERG (human) protection from proarrhythmic block; Q12809; CHO-hERG, FluxOR thallium flux, dofetilide IC70 present; activation (rescue from dofetilide block), less the hit threshold, % at 10 µM; 310,000 tested, 0.51% active; AID 1511;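 active means activation above the mean of controls blocked by dofetilide plus 5 SD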;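 further: thallium influx through hERG after potassium depolarization seen as dye fluorescence rise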
Kir21 inh – inhibitors of mouse Kir2.1 inward-rectifier potassium channel; P35561; HEK293-Kir2.1, FluxOR thallium flux fluorescence; hits give low values; B-score at 10 µM; 310,000 tested, 0.85% active; AID 1672;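 active means fluorescence ratio B-score at or below minus 3 SD of library scores, with starting-brightness B-score within 2 SD, cut at about -4.2 in these data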;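 further: channel flux triggered by added potassium and thallium sulfate stimulus; B-score of peak minus minimum fluorescence over baseline after thallium stimulus; more negative B-score means stronger Kir2.1 block with less thallium influx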
KCNQ1 pot – potentiates or activates the human KCNQ1 potassium channel; P51787; CHO-K1 KCNQ1, thallium flux FluxOR fluorescence; hits give high values; B-score at 10 µM; 310,000 tested, 0.35% active; AID 2648;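 active means fluorescence ratio B-score, a plate-corrected score, at least three library SD, with initial intensity B-score within 5 SD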
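Material: CHO-K1 cells stably expressing KCNQ1. Medium: assay buffer for compound exposure, DMSO matched across wells. Reagent: K+/Tl+ depolarizing stimulus. Compound dosing: single-concentration screen. Times: 37 °C overnight plating, 90-min dark dye load, 20-min compound pretreatment. Technique: FluxOR Tl+ flux fluorescence.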
KCNQ1 block – inhibitors of human KCNQ1 potassium channel | P51787 | B-score at 10 µM | CHO-K1 KCNQ1, FluxOR thallium flux fluorescence; hits give high values | 310,000 tested, 1.3% active;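 active means compounds whose thallium flux B-score, printed positive for inhibition, exceeds three library SD while starting fluorescence stays within three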;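 further: channel opened by potassium depolarization with thallium stimulus after 20 min compound exposure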
KCNK9 inh conf – confirmation of human KCNK9 potassium channel inhibitors; shares compounds with KCNK9 inh; HEK293 KCNK9 cells, FluxOR thallium flux fluorescence; inhibition, % at 10 µM; 4,900 tested, 43% active; AID 492992;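 active means thallium signal inhibited by more than 5 SD of the compound-free buffer control wells, on both duplicate plates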;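 further: 0% = assay buffer control wells without compound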
Kir21 sel – selectivity of KCNK9 modulators against mouse Kir2.1 | 4,900 tested, 4% active | inhibition, % at 10 µM | shares compounds with KCNK9 inh | AID 492993 | Kir2.1 cells, FluxOR thallium flux fluorescence;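 active means thallium signal drop more than 5 SD beyond the mean of the no-compound control wells, seen in both duplicate plates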;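 further: signal is fluorescence rise after thallium addition divided by baseline fluorescence; plate controls were assay buffer only for no effect and full block by chlorpromazine control for full effect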
HEK293 Tl ctr – second check of KCNK9 modulator effects in non-induced HEK293 cells. 4,900 tested, 40% active. inhibition, % at 10 µM. AID 492997. FluxOR thallium flux. shares compounds with KCNK9 inh;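 active means thallium signal drop beyond 5 SD of the untreated control mean, on both duplicate plates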;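 further: plate controls were buffer only IC0 wells for no effect and SID17386958 at its maximal inhibitory level for full effect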
KCNK3 confirm – confirmation of human KCNK3 two-pore domain potassium channel inhibitors | CHO-KCNK3 thallium flux, FluxOR fluorescence; 0% buffer, 100% carvedilol maximal block | ratio percent of control, % at 10 µM | shares compounds with KCNK3 inh | 2,400 tested, 99% active;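 active means ratio percent of control, averaged over triplicates, above buffer control mean plus 5 SD, cut at about 64% in these data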;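 further: ratio is the fluorescence rise from min to max over baseline after thallium stimulus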
KCNK3 noninduced – counter-screen for KCNK3 inhibitors: effect in non-induced cells; shares compounds with KCNK3 inh; non-induced KCNK3 parental cells, FluxOR thallium flux; hits give low values; thallium flux ratio (lower = more inhibition) at 10 µM; 2,400 tested, 40% active; AID 651747;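 active means thallium flux ratio, averaged over three wells, more than 5 SD below the buffer control mean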;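 further: host cells are CHO cells without KCNK3 induction; ratio is peak minus trough fluorescence over baseline then normalized to buffer controls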
* = called active by the depositor; i = inactive; nt = no result given; ! = a repeat was not active. The list is not random: actives were taken first. Their share in the collection is about 3.8%.

SMILES	KCNK3 inh	KCNK9 inh	hERG protect	Kir21 inh	KCNQ1 pot	KCNQ1 block	KCNK9 inh conf	Kir21 sel	HEK293 Tl ctr	KCNK3 confirm	KCNK3 noninduced
CC(C)(CNS(=O)(=O)c1ccc2ccccc2c1)N1CCOCC1	i	nt	nt	nt	nt	nt	nt	nt	nt	nt	nt
Cc1cc(C)c(-c2csc(NC(=O)/C=C/c3cccs3)n2)c(C)c1	i	i	-5.3	-0.01	i	i	i	i	i	nt	nt
CCCSc1nsc(NC(=O)CC)n1	i	i	-4.5	-2.05	i	i	nt	nt	nt	nt	nt
O=C(COc1ccccc1)N=C1SC2CS(=O)(=O)CC2N1Cc1ccccc1 (centres undefined)	i	i	-6.4	-0.07	i	i	nt	nt	nt	nt	nt
Cc1ccc(NC(=O)c2cccc3c2C(=O)N(C2CCCCC2)C3)cc1	-9.41*	-9.56*	-9.6	0.99	i	i	32.0%*	i	26.0%*	117.3*	i
Nc1sc(-c2ccccc2)cc1C(=O)N/N=C/c1ccc(Cl)cc1	i	-14*	-8.8	-0.7	i	i	52.0%*	i	38.5%*	122.7*	i
CCOC(=O)c1c(CSC(=N)N)n(-c2ccc(C)cc2)c2cc(Br)c(OC(C)=O)cc12	-11.8*	-8.7*	-35.8	-14.8*	i	6*	i	i	i	129.3*	0.153*
N#CC(c1ccc(F)cc1)c1ccc(C(=O)c2ccc(F)cc2)cc1 (centres undefined)	-10.2*	-9.72*	-7.4	-1.56	i	i	49.0%*	i	34.0%*	120.0*	i
COc1ccc(OC)c(-c2csc(NC(=O)Cc3ccccc3OC)n2)c1	-12.8*	-16*	-3.2	-0.39	i	i	i	i	40.0%*	89.3*	i
Cc1nc(N2CCC(C)CC2)c2c(C)c(C(=O)Nc3cccc(C(F)(F)F)c3)sc2n1	-9.42*	i	-8.8	1.37	i	13*	i	i	30.5%*	126.0*	0.13*
O=C(Nc1ccccc1C(F)(F)F)c1ccsc1	i	i	-5.7	-0.03	i	i	nt	nt	nt	nt	nt
CCOC(=O)c1c(NC(=O)CSc2nnc(C)s2)sc2c1CCCCC2	-9.75*	-9.4*	-1.3	0.1	i	i	37.0%*	i	47.5%*	121.0*	0.159*
CCc1ccc(-c2cc(C)no2)cc1S(=O)(=O)N1CCOc2ccc(C)cc21	-10.6*	-8.93*	-8.2	0.43	i	i	47.5%*	i	33.0%*	124.7*	0.155*
COc1cccc(C(=O)N(c2ccc(C)cc2)C2C=CS(=O)(=O)C2)c1 (centres undefined)	i	i	-7.0	-2.21	i	i	nt	nt	nt	nt	nt
Cc1cccc(NC(=O)CN2CCc3cc4c(cc3C2C)OCCCO4)c1 (centres undefined)	i	i	-13.1	0.81	i	i	i	i	i	nt	nt
CCCc1nc(SCC(=O)c2ccc(OC)cc2)c2ccccc2n1	-10.9*	-18.6*	-8.2	-1.09	i	i	78.0%*	i	27.0%*	107.7*	0.158*
CCn1cc(Br)c(C(=O)Nc2ccc(F)c(Cl)c2)n1	-11.3*	-12*	-15.9	-1.11	i	i	46.5%*	i	29.5%*	103.7*	i
O=S1(=O)C=C(Oc2ccc3ccccc3c2)c2ccccc21	-9.73*	-9.59*	-16.0	0.26	i	i	40.0%*	i	41.5%*	106.7*	i
O=c1[nH]c(SCCOc2ccccc2F)nc2ccccc12	i	i	-19.1	0.34	i	i	nt	nt	nt	nt	nt
Cc1nc(-c2cccc(NC(=O)C(C)Oc3ccccc3)c2)cs1 (centres undefined)	i	i	-7.6	-0.28	i	i	nt	nt	nt	nt	nt
CSc1ccc(CN(C)C(=O)CCNS(=O)(=O)c2ccc(C)c(C)c2)cc1	i	i	-16.7	-2.94	i	i	i	i	i	nt	nt
CN(C)c1ccc(C2C3CCCc4ccccc4C3=NN2C)cc1 (centres undefined)	i	i	-9.7	-0.4	i	i	i	i	i	nt	nt
O=C(O)Cc1coc2ccc3ccccc3c12	i	i	-12.7	-0.32	i	i	nt	nt	nt	nt	nt
CCN(C(=O)c1c(-c2ccccc2Cl)noc1C)C1CCCCC1	-11.9*	-9.08*	-9.8	-2.97	i	i	49.5%*	i	33.0%*	107.3*	i
CCc1ccc(-c2cc(C)no2)cc1S(=O)(=O)N1CCC(C)CC1	-10*	-9.34*	-10.7	0.13	i	i	i	i	46.5%*	101.7*	i
SMILES	KCNK3 inh	KCNK9 inh	hERG protect	Kir21 inh	KCNQ1 pot	KCNQ1 block	KCNK9 inh conf	Kir21 sel	HEK293 Tl ctr	KCNK3 confirm	KCNK3 noninduced
COc1ccc(CCNC(=O)COC(=O)CCC(=O)c2ccc(F)cc2)cc1OC	i	i	-11.9	-3.71	i	i	nt	nt	nt	nt	nt
Cc1sc2nc(C3CC3)nc(N3CCN(C(=O)c4ccc(F)cc4)CC3)c2c1C	-13.4*	-14.3*	-7.3	1.09	i	i	29.0%*	i	28.5%*	92.3*	i
O=C(NC(=S)Nc1ccc(Cl)cc1)c1cncc(Br)c1	i	i	-2.5	0.48	i	i	nt	nt	nt	nt	nt
O=C(NCCNc1ccc([N+](=O)[O-])cc1C(F)(F)F)c1ccccc1F	i	i	-6.2	-1.27	i	i	i	i	i	nt	nt
CSCc1c(C(=O)Nc2ccc3c(c2)OCO3)oc2ccccc12	-8.72*	-9.48*	-9.9	-1.05	i	i	39.0%*	i	30.0%*	123.7*	0.146*
Cc1ccc(O)c(C(=O)c2cnc3c(c2)COc2ccccc2-3)c1	i	-14.5*	-9.9	-0.4	i	i	41.0%*	i	27.5%*	96.3*	i
CCOC(=O)C1CCN(c2nc(-c3ccc(C)cc3)nc3ccccc23)CC1	-9.21*	-8.16*	-14.9	0.22	i	i	48.5%*	i	30.0%*	108.3*	i
Cc1cc(Cl)ccc1C(=O)C1CCCN(C(=O)c2ccc3ncccc3c2)C1 (centres undefined)	i	i	-14.3	0.24	i	i	i	i	i	nt	nt
